# An excerpt weighted towards active compounds, which were near 4.6% of everything screened.
# STAT1 activator: activators of IFN-gamma induced STAT1 signaling | NIH 3T3 STAT1-luciferase reporter, luminescence; 100% = IFN-gamma alone, no compound | activation (% of control), % at 5.5 µM | 2.6% of 200,000 active | AID 932;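 active = activation above the screen-wide mean activation plus 3 SD, cut at about 130% in these data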
# Mdm2 ligase inh: blocks human Mdm2 ubiquitin ligase activity. Q00987. cell-based MDM2 ubiquitination luciferase reporter, 2 h; 0 = plate control, 100 = twice control, blank-subtracted. signal enhancement, % at 5 µM. 0.11% of 210,000 active. AID 1230;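 active = signal enhancement of 30% or more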;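 also: luminescence tracks abundance of the self-degrading MDM2-luciferase fusion protein; higher signal means inhibition of MDM2 E3 ligase activity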
#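 Material: Stable MDM2–luciferase fusion reporter cells | Amount: 2000 cells seeded into each well | Dosing: One concentration, 5 µM, with 0.2% DMSO | Incubation: 4 h cell settling then 2 h compound exposure, 37 °C | Measured by: Luciferase luminescence | Read-out basis: % enhancement relative to plate controls after blank subtraction | Benchmarks: Control and blank well means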
# APP 5'UTR act: APP 5'UTR luciferase reporter activation; SH-SY5Y APP 5'UTR luciferase reporter, luminescence; zero percent = DMSO vehicle wells; activation, % at 2 µM; 1% of 190,000 active;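 active = activation above a set limit, based on mean plus 3 SD of controls, cut at about 140% in these data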
# p97 ATPase inh: blocks human p97 ATPase activity | P55072 | recombinant p97 ATPase, Kinase-Glo ATP luminescence, 3 h | 0.42% of 220,000 active | inhibition, % at 8 µM | AID 1481; in the data active = inhibition above about 15%
# NF-kB expr up: raises NF-kB expression in human neuronal cells; NF-kB reporter expression; active compounds read high; fold change at 12.5 µM; 1.6% of 190,000 active; in the data active = fold change above about 3.3
# Wee1 stabilizer: blocks degradation of human Wee1 kinase; P30291; HeLa Luc-Wee1K328M stability, luciferase luminescence; 100% = proteasome inhibitor MG132 effect; reporter increase, % at 5 µM; 1.2% of 220,000 active;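 active = activation above the mean of all tested compounds plus 3 SD, set per screening run, cut at about 8.8% in these data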;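 also: cells exposed to compound for 20 h before luminescence read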
# Target sequence (P30291 whole entry K328M): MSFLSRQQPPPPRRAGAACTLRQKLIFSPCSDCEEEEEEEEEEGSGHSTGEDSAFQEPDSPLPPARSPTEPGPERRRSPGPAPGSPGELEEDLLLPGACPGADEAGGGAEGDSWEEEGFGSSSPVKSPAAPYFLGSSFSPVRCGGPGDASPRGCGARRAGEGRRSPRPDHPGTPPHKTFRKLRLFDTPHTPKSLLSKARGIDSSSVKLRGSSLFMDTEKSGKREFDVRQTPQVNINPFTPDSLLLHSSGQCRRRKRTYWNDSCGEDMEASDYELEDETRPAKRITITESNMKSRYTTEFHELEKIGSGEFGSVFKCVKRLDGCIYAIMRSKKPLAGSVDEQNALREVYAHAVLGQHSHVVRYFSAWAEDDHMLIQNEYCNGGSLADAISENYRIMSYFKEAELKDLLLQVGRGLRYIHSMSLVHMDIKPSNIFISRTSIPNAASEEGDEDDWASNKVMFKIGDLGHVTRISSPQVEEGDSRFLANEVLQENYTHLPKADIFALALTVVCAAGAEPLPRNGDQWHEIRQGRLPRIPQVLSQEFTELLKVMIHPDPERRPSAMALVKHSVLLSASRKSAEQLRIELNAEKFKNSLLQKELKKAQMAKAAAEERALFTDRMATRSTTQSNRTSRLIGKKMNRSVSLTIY
# Numbers stand for hits; i = inactive; nt = not tested or not shown; ! = not active in a repeat.
SMILES,STAT1 activator,Mdm2 ligase inh,APP 5'UTR act,p97 ATPase inh,NF-kB expr up,Wee1 stabilizer
COc1ccc(/C=C/C2=CC(C)(C)NC(=S)N2)cc1,i,i,i,i,i,i
O=C(Cc1cccs1)Nc1ccc(-c2nc3ccccc3[nH]2)cc1,145.3,i,151.7,i,i,i
CCOc1ccc(NC(=O)CN2CCN(CC(=O)Nc3cccc(F)c3)CC2)cc1,i,i,i,i,i,i
O=C(Nc1ccc2oc(=O)ccc2c1)c1cc2ccccc2o1,148.5,i,i,i,i,i
Cc1cc(C(=O)NCCc2ccccc2)c2cc(F)ccc2n1,i,i,i,i,i,i
CSCCC(NC(=O)COc1cccc2ccccc12)C(=O)O (stereo not drawn),nt,i,nt,i,nt,i
O=C(O)CCc1ccc(-c2ccc(Br)cc2)n1CC(=O)O,i,34,i,i,i,i
Cc1ccc(C)c2c(SC(C)C(=O)NCc3ccco3)nc(-c3ccccc3)nc12 (stereo not drawn),i,i,i,i,i,i
N#Cc1ccc[n+](CC(=O)c2ccc(NC(=O)c3ccccc3)cc2)c1,nt,i,nt,i,nt,i
Cn1c(O)c(/C=C2\C=NN=C2c2ccccc2)sc1=S,nt,i,nt,i,nt,9.6
CCOc1cc(/C=N/NC(=S)Nc2ccccc2C(F)(F)F)ccc1OCC(=O)N1CCOCC1,i,i,i,i,i,i
COc1ccc(CC2(C)OC(c3ccc([N+](=O)[O-])cc3)=NN2C(C)=O)cc1 (stereo not drawn),nt,i,nt,i,nt,i
Cc1ccc(/C=C/C2=NN(C)C(=O)CC2)cc1,i,i,153,i,4.5,i
Cc1nc(SCC(O)CO)c([N+](=O)[O-])[nH]1 (stereo not drawn),i,i,i,i,3.5,i
COc1ccc(C)cc1S(=O)(=O)N(C)CC(=O)NC1CCCCC1,i,30,i,i,i,i
O=C1CSC(=S)N1Cc1cccnc1,i,i,i,i,4.81,i
CCOC(=O)C1CCN(C(=O)c2ccc(CNS(=O)(=O)c3ccc(OC)cc3)cc2)CC1,i,nt,i,i,i,i
O=C(NC1C(=O)NNC1c1ccc(Cl)cc1)c1ccc(F)cc1 (stereo not drawn),i,i,i,i,i,i
Cc1ccc(C(=O)/C=C\NCc2ccccc2)cc1,130.5,i,i,i,i,i
Oc1sc(C=Nc2ccc(F)cc2)c2ccccc12,137.6,i,i,i,i,i
CCOC(=O)C1CCCN(C(=O)Nc2c(-c3ccccc3)noc2C)C1 (stereo not drawn),nt,i,nt,i,nt,i
Cc1cc(C)cc(C(=O)O/N=C(\N)c2ccc(Br)cc2)c1,i,i,i,i,i,i
COc1cc(NC(=O)c2cnc(N)s2)cc(C(=O)Nc2cccc(C(F)(F)F)c2)c1,nt,32,nt,nt,nt,nt
COc1ccc(CCNC(=O)CSc2nnc3ccccn23)cc1,i,i,i,i,i,i
C#CCOCCOCCOCCNc1nc(N2CCN(C(=O)C(Cc3ccc(O)cc3)n3cc(C(N)CC(C)C)nn3)CC2)nc(N2CCN(C(=O)C(Cc3cc4ccccc4[nH]3)n3cc(C(N)C(C)CC)nn3)CC2)n1 (stereo not drawn),i,nt,i,i,i,i
SMILES,STAT1 activator,Mdm2 ligase inh,APP 5'UTR act,p97 ATPase inh,NF-kB expr up,Wee1 stabilizer
CC(C)(C)c1csc(NC(=O)c2ccncc2)n1,i,i,i,i,i,i
CCSc1nc2ccc(C)cc2cc1C#N,i,i,i,i,i,i
Cc1ccc(NNC(=O)c2ccc(Cl)cc2)nn1,nt,i,nt,i,nt,i
Cc1cc(C)cc(N(C(=O)CNS(=O)(=O)c2ccccc2)C(C(=O)NCc2ccccc2)c2ccc(C)o2)c1 (stereo not drawn),i,i,i,i,i,11
Cc1nn(-c2ccccc2)c(C)c1/C=N/NC(=O)c1cccs1,140,i,i,i,i,i
Cn1c(=O)c2c(nc(CN3CCN(CCO)CC3)n2Cc2cccc3ccccc23)n(C)c1=O,i,i,i,i,4.3,i
COc1cc(/C(C)=N/Nc2ccc(C(=O)O)cc2)cc(OC)c1OC,i,i,i,i,i,i
Cc1cc(C(=O)CN2CCCC(C)C2)c(C)n1-c1ccc(F)cc1 (stereo not drawn),142.7,i,i,i,i,i
Cc1nc(Cl)nc(N(C)c2ccccc2)c1[N+](=O)[O-],nt,i,nt,i,nt,i
Cc1ccc(CC(=O)O/N=C(\N)c2cccc([N+](=O)[O-])c2)cc1,i,i,i,i,i,i
CCOc1ccc(NC(=O)CN2C(=O)CSC(C)C2=O)cc1 (stereo not drawn),131,i,i,i,i,i
O=[N+]([O-])c1ccc(-c2nc(=S)c3c(o2)CCCC3)cc1,i,i,i,i,i,i
Cn1c(=O)n(C)c2cc(NC(=O)c3cc4ccccc4o3)ccc21,i,i,i,i,i,i
COc1ccc(CN2CCC(CO)(CCOc3ccccc3)CC2)cc1C,i,i,i,i,i,i
CCCC(O)(CCC)C(=O)NN(C(=O)CCl)c1ccccc1,i,i,i,i,7.2,i
CC(C)Cc1cc(C(=O)N2CCC(N3CCC(C(=O)NC4CC4)CC3)CC2)n[nH]1,i,i,i,i,i,i
Cc1ccccc1-c1nnc(-c2ccc(Cl)cc2)o1,138,i,i,i,4.1,i
CCCCCc1ccc(-c2ccc(/C=C/C(=O)O)cc2)nc1,i,i,i,i,4.6,i
Cc1nn(-c2ccccc2)c(C)c1/C=N/NC(=O)c1cc(-c2cccs2)[nH]n1,i,i,i,i,i,i
O=C(Nc1cccnc1)c1ccc(-c2ccccc2)cc1,i,i,i,i,4,i
Cc1ccc(S/C=C\C(=O)c2ccccc2)cc1,i,i,143.9,i,9.97,i
CCn1ccc(C(=O)Nc2ccccc2Cl)n1,138,i,162,i,4.1,i
O=[N+]([O-])c1nn(-c2ccc3c(c2)OCCO3)n(O)c1=NCc1ccc(F)cc1,143,i,i,i,i,i
C/C(=N/OC(=O)c1ccc(F)cc1)c1ccc(C)cc1,i,i,i,i,i,i
Cc1ccc(S(=O)(=O)c2c(C)nn(C(C)(C)C)c2OC(=O)c2ccco2)cc1,137.8,i,i,i,i,i
SMILES,STAT1 activator,Mdm2 ligase inh,APP 5'UTR act,p97 ATPase inh,NF-kB expr up,Wee1 stabilizer
O=C(COc1ccccc1)Nc1ccc(Cl)cc1Cl,133.7,i,i,i,3.46,i
O=C(N/N=C1\C2CN3CCN(C2)CC1(c1ccccc1)C3)c1ccc(F)cc1,i,i,i,i,i,i
O=C(N/N=C/C=C\c1ccco1)c1cccs1,129.6,i,i,i,i,i
COc1ccc(/C=N/Nc2nc3ccccc3o2)cc1O,i,i,137.2,i,8.62,i
O=S(=O)(Cc1ccccc1Cl)NCCOc1ccccc1,i,i,i,i,i,9.0
O=C(c1ccccc1)c1ncc(C(F)(F)F)cc1Cl,i,i,i,i,i,i
Cc1cc(C)n(Cc2ccc(C(=O)NCc3ccco3)o2)n1,i,i,i,i,i,i

# Source: PubChem BioAssay
